# Experimental data taken from ChEMBL document CHEMBL4622928, “Discovery of 5-(4-methylpiperazin-1-yl)-2-nitroaniline derivatives as a new class of SIRT6 inhibitors” (Bioorg Med Chem Lett, 2020).
# Tests used:
# [1] = target: T1, NAD-dependent protein deacylase sirtuin-6 (Homo sapiens, UniProt Q8N6T7); assay: Inhibition of SIRT6 (unknown origin) using Ac-RYQK(Ac)-AMC as substrate by Fluor de Lys assay
# [2] = target: T1, NAD-dependent protein deacylase sirtuin-6; assay: Binding affinity to SIRT6 (unknown origin) assessed as change in melting temperature at 40 uM by differential scanning fluorimetry
# [3] = target: T1, NAD-dependent protein deacylase sirtuin-6; assay: Binding affinity to SIRT6 (unknown origin) by isothermal titration calorimetry
# [4] = Toxicity in mouse assessed as effect on body weight; conditions: in vivo
# Outline: (§1)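 Normal (non-diabetic) mice were dosed, and blood glucose and body weight were tracked over the study.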
# [5] = Toxicity in mouse assessed as change in blood glucose level; outline: as §1
# [6] = Toxicity in mouse model of type-2 diabetes mellitus assessed as effect on body weight at 7.5 to 30 mg/kg, ip; type: organism-based; conditions: in vivo
# Outline: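 High-fat-diet-fed mice served as the type 2 diabetes model. Compound was given by intraperitoneal injection, and blood glucose and body weight were followed over time.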
# [7] = target: T2, NAD-dependent protein deacetylase sirtuin-2 (Homo sapiens, UniProt Q8IXJ6); assay: Inhibition of SIRT2 (unknown origin)
# T2 sequence (Q8IXJ6 whole entry): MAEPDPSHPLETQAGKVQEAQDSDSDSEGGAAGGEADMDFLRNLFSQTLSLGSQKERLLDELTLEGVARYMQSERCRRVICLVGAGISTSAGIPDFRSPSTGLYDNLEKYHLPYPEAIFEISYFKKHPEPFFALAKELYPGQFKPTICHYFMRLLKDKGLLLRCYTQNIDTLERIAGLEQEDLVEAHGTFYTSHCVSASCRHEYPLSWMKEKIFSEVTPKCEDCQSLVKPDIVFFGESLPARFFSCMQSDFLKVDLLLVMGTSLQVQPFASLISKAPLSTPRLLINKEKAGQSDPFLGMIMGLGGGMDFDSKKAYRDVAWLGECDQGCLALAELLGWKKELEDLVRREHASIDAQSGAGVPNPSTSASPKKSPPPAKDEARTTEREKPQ
# Outline: (§2)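 Each deacetylase was run in a Fluor de Lys (FDL) fluorogenic deacetylation assay as a selectivity screen, with compound tested at concentrations up to 200 μM. IC50 was estimated from the dose-response.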
# Histone deacetylase 3 = Histone deacetylase 3 (Homo sapiens, UniProt O15379); assay: Inhibition of HDAC3 (unknown origin); outline: as §2
# Histone deacetylase 4 = Histone deacetylase 4 (Homo sapiens, UniProt P56524); assay: Inhibition of HDAC4 (unknown origin); outline: as §2
# Histone deacetylase 5 = Histone deacetylase 5 (Homo sapiens, UniProt Q9UQL6); assay: Inhibition of HDAC5 (unknown origin); outline: as §2
# [8] = target: T3, Protein deacetylase HDAC6 (Homo sapiens, UniProt Q9UBN7); assay: Inhibition of HDAC6 (unknown origin); outline: as §2
# T3 sequence (Q9UBN7 whole entry): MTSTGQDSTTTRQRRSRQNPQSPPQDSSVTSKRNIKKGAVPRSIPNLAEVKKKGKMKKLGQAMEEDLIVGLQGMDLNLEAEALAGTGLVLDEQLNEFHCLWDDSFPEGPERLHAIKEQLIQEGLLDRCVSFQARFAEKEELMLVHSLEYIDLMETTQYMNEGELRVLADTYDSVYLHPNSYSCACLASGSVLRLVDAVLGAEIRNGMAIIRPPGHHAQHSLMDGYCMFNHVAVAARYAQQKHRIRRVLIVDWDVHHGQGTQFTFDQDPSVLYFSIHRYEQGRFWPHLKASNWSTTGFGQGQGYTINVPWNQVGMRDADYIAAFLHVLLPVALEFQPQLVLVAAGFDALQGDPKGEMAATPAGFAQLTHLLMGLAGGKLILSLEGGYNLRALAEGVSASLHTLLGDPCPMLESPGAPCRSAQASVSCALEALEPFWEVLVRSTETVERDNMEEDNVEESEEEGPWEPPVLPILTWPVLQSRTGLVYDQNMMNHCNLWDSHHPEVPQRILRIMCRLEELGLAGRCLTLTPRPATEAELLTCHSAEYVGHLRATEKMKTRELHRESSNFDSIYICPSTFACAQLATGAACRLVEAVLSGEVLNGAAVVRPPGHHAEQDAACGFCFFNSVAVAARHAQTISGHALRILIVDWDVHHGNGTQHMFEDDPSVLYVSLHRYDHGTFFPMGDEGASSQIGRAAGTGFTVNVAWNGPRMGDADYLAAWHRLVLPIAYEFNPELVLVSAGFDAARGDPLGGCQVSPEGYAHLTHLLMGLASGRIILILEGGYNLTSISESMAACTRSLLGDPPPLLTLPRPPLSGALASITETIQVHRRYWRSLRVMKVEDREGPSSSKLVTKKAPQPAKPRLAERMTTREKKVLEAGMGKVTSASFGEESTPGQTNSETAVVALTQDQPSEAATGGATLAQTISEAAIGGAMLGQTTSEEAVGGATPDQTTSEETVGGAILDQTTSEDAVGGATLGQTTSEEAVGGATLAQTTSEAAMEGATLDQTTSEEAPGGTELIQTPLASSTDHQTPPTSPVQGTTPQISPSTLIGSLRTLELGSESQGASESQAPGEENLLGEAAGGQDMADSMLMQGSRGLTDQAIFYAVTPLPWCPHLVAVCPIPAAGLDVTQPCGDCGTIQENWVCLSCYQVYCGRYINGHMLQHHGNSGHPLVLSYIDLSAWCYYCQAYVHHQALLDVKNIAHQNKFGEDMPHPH
# Histone deacetylase 9 = Histone deacetylase 9 (Homo sapiens, UniProt Q9UKV0); assay: Inhibition of HDAC9 (unknown origin); outline: as §2
# Histone deacetylase 11 = target: T4, Histone deacetylase 11 (Homo sapiens, UniProt Q96DB2); assay: Inhibition of HDAC11 (unknown origin); outline: as §2
# T4 sequence (Q96DB2 whole entry): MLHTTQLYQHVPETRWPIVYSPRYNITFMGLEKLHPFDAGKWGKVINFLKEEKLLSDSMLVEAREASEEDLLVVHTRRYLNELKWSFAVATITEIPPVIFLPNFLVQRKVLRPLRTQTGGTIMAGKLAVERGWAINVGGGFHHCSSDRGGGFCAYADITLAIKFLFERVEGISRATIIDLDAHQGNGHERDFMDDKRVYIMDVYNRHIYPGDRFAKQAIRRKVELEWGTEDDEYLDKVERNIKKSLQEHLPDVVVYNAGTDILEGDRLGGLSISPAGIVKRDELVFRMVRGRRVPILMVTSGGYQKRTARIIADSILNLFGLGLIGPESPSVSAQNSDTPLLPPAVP
# [9] = target: T1, NAD-dependent protein deacylase sirtuin-6; assay: Inhibition of SIRT6 in human BxPC3 cells assessed as increase in H3K9Ac expression measured after 48 hrs by Western blot analysis; type: cell-based; conditions: BXPC-3
# Outline: (§3)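 BxPC-3 cells were exposed to 0.78, 1.56, 3.13, 6.25, 12.5 and 25 μM compound for 48 h. Histone H3K9ac and H3K18ac levels were then assessed by western blot, with β-actin as the loading control. Acetylation increase is read as cellular SIRT6 deacetylase inhibition.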
# [10] = target: T1, NAD-dependent protein deacylase sirtuin-6; assay: Inhibition of SIRT6 in human BxPC3 cells assessed as increase in […] expression measured after 48 hrs by Western blot analysis; type: cell-based; conditions: BXPC-3; outline: as §3
# BXPC-3 = assay: Upregulation of GLUT1 expression in human BxPC3 cells measured after 72 hrs by Western blot analysis; type: functional, cell-based
# Outline: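 BxPC-3 cells were exposed to 1.25, 2.5, 5 and 10 μM compound for 72 h. GLUT1 protein was then detected by western blot, with α-tubulin as loading control.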
# T1 sequence (Q8N6T7 whole entry): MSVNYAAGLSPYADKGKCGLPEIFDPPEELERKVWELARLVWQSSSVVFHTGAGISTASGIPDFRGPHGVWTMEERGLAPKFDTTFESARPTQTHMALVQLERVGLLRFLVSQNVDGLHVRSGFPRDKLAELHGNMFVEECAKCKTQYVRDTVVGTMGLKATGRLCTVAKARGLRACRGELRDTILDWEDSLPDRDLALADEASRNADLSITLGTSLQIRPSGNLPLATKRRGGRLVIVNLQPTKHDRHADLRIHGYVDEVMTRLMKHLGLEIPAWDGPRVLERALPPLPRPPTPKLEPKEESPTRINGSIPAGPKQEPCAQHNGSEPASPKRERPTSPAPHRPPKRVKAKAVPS
# Chain of Histone deacetylase 9 (Q9UKV0 whole entry): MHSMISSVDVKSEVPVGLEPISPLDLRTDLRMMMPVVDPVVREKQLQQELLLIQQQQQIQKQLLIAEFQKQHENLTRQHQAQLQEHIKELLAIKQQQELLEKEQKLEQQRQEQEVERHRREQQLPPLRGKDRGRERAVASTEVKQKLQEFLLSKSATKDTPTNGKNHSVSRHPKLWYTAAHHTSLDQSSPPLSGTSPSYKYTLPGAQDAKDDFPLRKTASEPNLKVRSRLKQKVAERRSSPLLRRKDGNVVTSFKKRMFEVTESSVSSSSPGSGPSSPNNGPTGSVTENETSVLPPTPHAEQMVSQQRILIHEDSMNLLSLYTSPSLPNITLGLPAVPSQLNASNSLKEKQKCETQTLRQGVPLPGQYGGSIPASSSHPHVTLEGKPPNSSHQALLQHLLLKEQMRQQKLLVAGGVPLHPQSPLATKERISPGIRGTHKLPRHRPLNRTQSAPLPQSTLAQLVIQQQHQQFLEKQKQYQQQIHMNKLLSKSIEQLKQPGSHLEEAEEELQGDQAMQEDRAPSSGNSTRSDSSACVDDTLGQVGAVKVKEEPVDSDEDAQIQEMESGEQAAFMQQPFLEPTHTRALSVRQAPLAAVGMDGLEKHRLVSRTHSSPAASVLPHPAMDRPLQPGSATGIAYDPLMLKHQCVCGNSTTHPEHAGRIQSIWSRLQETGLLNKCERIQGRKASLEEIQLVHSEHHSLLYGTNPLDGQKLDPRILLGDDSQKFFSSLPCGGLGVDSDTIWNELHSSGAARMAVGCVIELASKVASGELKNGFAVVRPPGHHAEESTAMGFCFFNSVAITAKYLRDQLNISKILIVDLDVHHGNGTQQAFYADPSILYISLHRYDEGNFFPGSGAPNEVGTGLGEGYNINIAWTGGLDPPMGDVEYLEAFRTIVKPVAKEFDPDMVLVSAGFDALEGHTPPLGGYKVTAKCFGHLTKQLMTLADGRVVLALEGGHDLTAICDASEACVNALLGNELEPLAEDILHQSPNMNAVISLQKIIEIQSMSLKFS
# Chain of Histone deacetylase 5 (Q9UQL6 whole entry): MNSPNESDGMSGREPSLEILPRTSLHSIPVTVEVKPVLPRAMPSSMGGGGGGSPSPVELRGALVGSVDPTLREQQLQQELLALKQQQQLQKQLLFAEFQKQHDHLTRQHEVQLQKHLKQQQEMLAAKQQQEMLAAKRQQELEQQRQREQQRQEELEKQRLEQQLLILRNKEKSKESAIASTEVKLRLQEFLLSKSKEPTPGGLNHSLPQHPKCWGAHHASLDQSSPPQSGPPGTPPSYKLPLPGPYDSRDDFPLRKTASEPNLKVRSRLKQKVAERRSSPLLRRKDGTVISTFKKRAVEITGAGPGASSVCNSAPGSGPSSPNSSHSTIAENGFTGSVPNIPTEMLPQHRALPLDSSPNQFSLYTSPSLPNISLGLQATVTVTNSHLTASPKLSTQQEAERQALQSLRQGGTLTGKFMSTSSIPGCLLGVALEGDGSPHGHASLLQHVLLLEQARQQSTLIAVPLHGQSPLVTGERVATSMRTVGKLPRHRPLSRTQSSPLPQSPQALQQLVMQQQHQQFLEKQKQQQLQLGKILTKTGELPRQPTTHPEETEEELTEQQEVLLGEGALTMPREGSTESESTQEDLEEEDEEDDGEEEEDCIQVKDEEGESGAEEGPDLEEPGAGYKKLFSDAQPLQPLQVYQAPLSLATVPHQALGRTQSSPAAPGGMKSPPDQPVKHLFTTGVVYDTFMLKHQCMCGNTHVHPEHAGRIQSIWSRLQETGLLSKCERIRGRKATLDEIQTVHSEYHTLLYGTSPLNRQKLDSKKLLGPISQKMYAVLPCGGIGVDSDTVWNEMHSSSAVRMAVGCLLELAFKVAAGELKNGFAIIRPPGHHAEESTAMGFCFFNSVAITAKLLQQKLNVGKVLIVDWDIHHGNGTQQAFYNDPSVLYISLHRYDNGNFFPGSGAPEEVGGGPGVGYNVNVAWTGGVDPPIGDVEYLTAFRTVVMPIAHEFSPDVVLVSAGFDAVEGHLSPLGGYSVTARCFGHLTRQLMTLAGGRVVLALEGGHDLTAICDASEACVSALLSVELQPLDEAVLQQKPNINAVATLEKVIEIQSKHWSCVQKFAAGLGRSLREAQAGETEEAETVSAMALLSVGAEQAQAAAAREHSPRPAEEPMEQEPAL
# Chain of Histone deacetylase 4 (P56524 whole entry): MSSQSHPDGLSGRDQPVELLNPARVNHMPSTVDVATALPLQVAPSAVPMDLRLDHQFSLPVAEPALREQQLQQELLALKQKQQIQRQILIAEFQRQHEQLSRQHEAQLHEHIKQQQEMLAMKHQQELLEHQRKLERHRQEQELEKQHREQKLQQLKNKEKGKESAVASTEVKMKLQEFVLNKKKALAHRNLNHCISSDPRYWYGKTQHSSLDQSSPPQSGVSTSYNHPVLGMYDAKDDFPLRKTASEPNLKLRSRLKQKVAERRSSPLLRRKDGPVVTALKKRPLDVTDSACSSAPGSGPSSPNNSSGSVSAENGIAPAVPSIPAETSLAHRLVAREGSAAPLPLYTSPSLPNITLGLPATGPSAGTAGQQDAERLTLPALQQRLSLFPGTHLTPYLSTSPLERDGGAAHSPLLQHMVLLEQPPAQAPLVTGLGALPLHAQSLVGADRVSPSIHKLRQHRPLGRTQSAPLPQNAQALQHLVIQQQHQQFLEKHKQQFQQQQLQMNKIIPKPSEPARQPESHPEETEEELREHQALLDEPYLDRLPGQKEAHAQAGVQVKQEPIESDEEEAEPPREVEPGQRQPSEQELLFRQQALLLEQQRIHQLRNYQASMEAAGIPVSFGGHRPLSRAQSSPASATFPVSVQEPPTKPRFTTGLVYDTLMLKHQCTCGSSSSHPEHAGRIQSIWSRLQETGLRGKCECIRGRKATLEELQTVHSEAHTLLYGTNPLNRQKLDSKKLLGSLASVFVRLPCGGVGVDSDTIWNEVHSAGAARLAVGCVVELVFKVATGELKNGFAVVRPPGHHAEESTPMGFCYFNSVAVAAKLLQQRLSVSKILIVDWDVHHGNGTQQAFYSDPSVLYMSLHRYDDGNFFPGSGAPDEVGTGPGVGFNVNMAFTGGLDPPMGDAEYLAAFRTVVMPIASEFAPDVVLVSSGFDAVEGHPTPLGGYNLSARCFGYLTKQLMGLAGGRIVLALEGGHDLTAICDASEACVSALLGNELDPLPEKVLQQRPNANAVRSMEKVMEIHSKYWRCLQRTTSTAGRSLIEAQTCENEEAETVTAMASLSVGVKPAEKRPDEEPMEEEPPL
# Chain of Histone deacetylase 3 (O15379 whole entry): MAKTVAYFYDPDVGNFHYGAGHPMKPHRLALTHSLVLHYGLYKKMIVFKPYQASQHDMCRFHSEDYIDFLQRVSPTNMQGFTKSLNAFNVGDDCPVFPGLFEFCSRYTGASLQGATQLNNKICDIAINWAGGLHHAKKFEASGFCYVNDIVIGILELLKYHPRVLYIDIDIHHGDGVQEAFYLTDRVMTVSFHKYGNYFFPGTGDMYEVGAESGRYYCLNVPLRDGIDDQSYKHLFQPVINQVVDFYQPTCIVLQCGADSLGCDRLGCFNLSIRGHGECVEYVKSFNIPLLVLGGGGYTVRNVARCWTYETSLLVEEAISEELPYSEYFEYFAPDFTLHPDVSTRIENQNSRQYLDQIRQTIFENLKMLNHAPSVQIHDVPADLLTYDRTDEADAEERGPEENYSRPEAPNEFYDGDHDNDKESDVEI
structure (smiles),measurement,setting,value
CN1CCN(c2ccc([N+](=O)[O-])c(N)c2)CC1,IC50,[1],4.93 µM
same,ΔTm,[2],1.88 °C
same,Kd,[3],10 µM
same,Activity,[4],Non-Toxic
same,Activity,[5],Non-Toxic
same,Activity,[6],Non-Toxic
same,IC50,[7],> 200 µM
same,IC50,Histone deacetylase 3,> 200 µM
same,IC50,Histone deacetylase 4,> 200 µM
same,IC50,Histone deacetylase 5,> 200 µM
same,IC50,[8],> 200 µM
same,IC50,Histone deacetylase 9,> 200 µM
same,IC50,Histone deacetylase 11,> 200 µM
same,inhibition,[9],Dose-dependent effect
same,inhibition,[10],Dose-dependent effect
same,Activity,BXPC-3,Dose-dependent effect
